Hits are enriched below; roughly 3.7% of the tested compounds scored in any of these assays.
KCNK9 inh = KCNK9 potassium channel inhibitors, primary screen, HEK293 cells, thallium flux. FluxOR thallium flux fluorescence; stronger effect = lower value. B-score at 10 µM. 310,000 tested, 1.2% active;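 active = ratio B-score over 3 SD below the library mean, with starting fluorescence within 5 SD of its mean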;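 also: negative B-score means less thallium flux so channel inhibition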
KCNQ1 block = inhibitors of human KCNQ1 channel, primary screen, cell-based, thallium flux, high-throughput | CHO-K1 KCNQ1, FluxOR thallium flux fluorescence; stronger effect = higher value | B-score at 10 µM | 310,000 tested, 1.3% active;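 active = compounds whose thallium flux B-score, printed positive for inhibition, exceeds three library SD while starting fluorescence stays within three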;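 also: channel opened by potassium depolarization with thallium stimulus after 20 min compound exposure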
Kir21 inh = inhibitors of mouse Kir2.1 inward-rectifier potassium channel. HEK293-Kir2.1, FluxOR thallium flux fluorescence; stronger effect = lower value. 310,000 tested, 0.85% active. Inward rectifier potassium channel 2 (Mus musculus), P35561. B-score at 10 µM;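 active = fluorescence ratio B-score at or below minus 3 SD of library scores, with starting-brightness B-score within 2 SD, cut at about -4.2 in these data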;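 also: channel flux triggered by added potassium and thallium sulfate stimulus; B-score of peak minus minimum fluorescence over baseline after thallium stimulus; more negative B-score means stronger Kir2.1 block with less thallium influx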
KCNQ1 pot = potentiators or activators of KCNQ1 channel, primary screen, cell-based, thallium flux, high-throughput; Potassium voltage-gated channel subfamily KQT member 1 (Homo sapiens), P51787; CHO-K1 KCNQ1, thallium flux FluxOR fluorescence; stronger effect = higher value; B-score at 10 µM; 310,000 tested, 0.35% active;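 active = fluorescence ratio B-score, a plate-corrected score, at least three library SD, with initial intensity B-score within 5 SD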
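assay system = KCNQ1-transfected CHO-K1 cells | medium = assay buffer with matched DMSO | probe or stimulus = depolarizing K+/Tl+ stimulus, K2SO4 and Tl2SO4 each 12.5 mM in 5x stock | dosing = single dose | incubation = dye 90 min, compound 20 min, room temperature | detection = kinetic FluxOR fluorescence, 10 s baseline plus 110 s post-stimulus | evaluation = ratio B score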
KCNK3 block = human KCNK3 channel inhibitors, primary screen, CHO cells, FluxOR thallium flux, B-score. Potassium channel subfamily K member 3 (Homo sapiens), O14649. FluxOR fluorescence; stronger effect = lower value. B-score at 10 µM. 340,000 tested, 0.84% active. AID 602410, 2012;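 active = B-score under library mean minus 4 SD, starting fluorescence ratio at most library mean plus 5 SD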;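 also: more negative B-score means stronger inhibition of thallium flux through KCNK3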
hERG protect = hERG rescue from dofetilide block, primary screen, cell-based, CHO-hERG, FluxOR thallium flux, dofetilide IC70. AID 1511, 2009. activation (rescue from dofetilide block), less the hit threshold, % at 10 µM. dofetilide IC70 present. Voltage-gated inwardly rectifying potassium channel KCNH2 (Homo sapiens), Q12809. 310,000 tested, 0.51% active;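 active = activation above the mean of controls blocked by dofetilide plus 5 SD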;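 also: thallium influx through hERG after potassium depolarization seen as dye fluorescence rise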
Target sequence (Q12809 whole entry, looked up): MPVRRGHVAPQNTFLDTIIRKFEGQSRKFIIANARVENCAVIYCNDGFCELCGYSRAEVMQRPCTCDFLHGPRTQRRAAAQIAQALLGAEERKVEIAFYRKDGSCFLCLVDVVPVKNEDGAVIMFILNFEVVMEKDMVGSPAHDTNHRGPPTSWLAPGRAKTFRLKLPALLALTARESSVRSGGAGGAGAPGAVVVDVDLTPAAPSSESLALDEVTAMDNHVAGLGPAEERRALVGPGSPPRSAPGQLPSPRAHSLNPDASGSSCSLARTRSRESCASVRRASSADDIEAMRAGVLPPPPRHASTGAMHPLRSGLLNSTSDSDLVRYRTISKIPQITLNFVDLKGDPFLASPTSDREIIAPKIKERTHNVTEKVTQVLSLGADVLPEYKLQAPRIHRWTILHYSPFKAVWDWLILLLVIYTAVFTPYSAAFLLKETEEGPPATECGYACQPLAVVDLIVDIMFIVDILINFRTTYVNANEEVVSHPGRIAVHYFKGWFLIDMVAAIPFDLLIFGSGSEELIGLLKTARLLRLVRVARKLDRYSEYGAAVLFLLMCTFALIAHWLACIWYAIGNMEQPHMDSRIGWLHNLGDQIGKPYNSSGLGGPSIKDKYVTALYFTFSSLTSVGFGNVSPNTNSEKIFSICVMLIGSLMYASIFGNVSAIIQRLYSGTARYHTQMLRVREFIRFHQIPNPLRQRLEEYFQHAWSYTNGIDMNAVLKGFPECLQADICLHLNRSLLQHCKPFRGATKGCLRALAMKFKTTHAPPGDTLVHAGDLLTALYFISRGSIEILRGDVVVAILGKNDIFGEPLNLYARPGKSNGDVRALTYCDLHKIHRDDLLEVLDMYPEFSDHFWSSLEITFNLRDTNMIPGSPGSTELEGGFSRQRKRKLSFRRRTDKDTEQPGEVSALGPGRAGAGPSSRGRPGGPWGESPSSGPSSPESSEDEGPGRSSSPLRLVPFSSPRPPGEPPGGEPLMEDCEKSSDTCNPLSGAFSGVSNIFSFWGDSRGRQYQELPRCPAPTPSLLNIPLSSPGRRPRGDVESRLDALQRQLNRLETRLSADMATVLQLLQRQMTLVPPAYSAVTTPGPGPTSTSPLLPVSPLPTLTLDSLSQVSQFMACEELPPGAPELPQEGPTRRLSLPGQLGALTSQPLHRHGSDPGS
KCNK9 inh conf = KCNK9 potassium channel inhibitors, confirmation, HEK293 cells, thallium flux, duplicate. shares compounds with KCNK9 inh. FluxOR thallium flux fluorescence. inhibition, % at 10 µM. 4,900 tested, 43% active. AID 492992, 2010;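 active = thallium signal inhibited by more than 5 SD of the compound-free buffer control wells, on both duplicate plates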
Kir21 sel = mouse Kir2.1 channel inhibition, confirmation, selectivity assay for KCNK9 modulator project, cell-based, HEK293, thallium flux | inhibition, % at 10 µM | Kir2.1 cells, FluxOR thallium flux fluorescence | shares compounds with KCNK9 inh | 4,900 tested, 4% active;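 active = thallium signal drop more than 5 SD beyond the mean of the no-compound control wells, seen in both duplicate plates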;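 also: signal is fluorescence rise after thallium addition divided by baseline fluorescence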
KCNK9 uninduced = thallium flux in non-induced HEK293 cells, confirmation, counter-screen for KCNK9 inhibitor project, cell-based, second counter screen, non-induced KCNK9-HEK293 | shares compounds with KCNK9 inh | FluxOR thallium flux | inhibition, % at 10 µM | 4,900 tested, 40% active | AID 492997, 2010;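 active = thallium signal drop beyond 5 SD of the untreated control mean, on both duplicate plates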
KCNK3 confirm = retest of human KCNK3 channel inhibitors, confirmation, CHO cells, FluxOR thallium flux, triplicate | shares compounds with KCNK3 block | FluxOR fluorescence; 0% buffer, 100% carvedilol maximal block | AID 651638, 2012 | 2,400 tested, 99% active | ratio percent of control, % at 10 µM;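 active = ratio percent of control, averaged over triplicates, above buffer control mean plus 5 SD, cut at about 64% in these data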;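 also: ratio is the fluorescence rise from min to max over baseline after thallium stimulus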
KCNK3 uninduced = thallium flux inhibition in non-induced cells, primary screen, counter-screen for KCNK3 inhibitor project, cell-based, non-induced KCNK3 line, FluxOR thallium, triplicate. shares compounds with KCNK3 block. 2,400 tested, 40% active. non-induced KCNK3 parental cells; stronger effect = lower value. thallium flux ratio (lower = more inhibition) at 10 µM;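 active = thallium flux ratio, averaged over three wells, more than 5 SD below the buffer control mean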;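 also: host cells are CHO cells without KCNK3 induction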
Each line names hits and unclear results; the compound was inactive in the other large screens (follow-up assays come after a bar, where shown).

O=C(Oc1ccc2ccccc2c1Br)N1CCCCCC1	KCNK9 inh -12 | KCNK9 inh conf 68% | Kir21 sel inactive | KCNK9 uninduced 36% | KCNK3 confirm 108 | KCNK3 uninduced inactive
CC(C(=O)OCC(=O)c1cccc([N+](=O)[O-])c1)N1C(=O)C2C3C=CC(C3)C2C1=O (stereo unspecified)	none
COC(=O)c1cc(C)sc1NC(=S)N1CCN(CCc2ccccc2)CC1	KCNK3 block -10 | KCNK9 inh conf inactive | Kir21 sel inactive | KCNK9 uninduced inactive | KCNK3 confirm 104 | KCNK3 uninduced inactive
Clc1cccc(-c2nc(NCCN3CCOCC3)c3ccccc3n2)c1	none
C=CCOC(=O)C1=C(C)NC(SCC)=C(C#N)C1c1ccc(Cl)cc1 (stereo unspecified)	KCNK9 inh -8.4, KCNQ1 block 9, KCNK3 block -8.8 | KCNK9 inh conf inactive | Kir21 sel inactive | KCNK9 uninduced 40% | KCNK3 confirm 116 | KCNK3 uninduced inactive
CC(C)OC(=O)CSc1nc(Cc2ccccc2)nc2ccccc12	KCNK9 inh -15, KCNK3 block -11 | KCNK9 inh conf 58% | Kir21 sel 36% | KCNK9 uninduced 38% | KCNK3 confirm 97 | KCNK3 uninduced inactive
CCCCCOC(=O)c1ccc(NC(=O)c2ccco2)cc1	KCNK9 inh -12 | KCNK9 inh conf 49.0% | Kir21 sel inactive | KCNK9 uninduced inactive | KCNK3 confirm 123.0 | KCNK3 uninduced 0.149
CCOc1ccc(CC(=O)Nc2ccc(S(=O)(=O)N3CCCC3)cc2)cc1	none
COc1ccc(S(=O)(=O)Oc2ccc3cccc(N)c3c2)cc1	KCNK3 block -9.1 | KCNK3 confirm 101 | KCNK3 uninduced inactive
COc1ccccc1C(c1nnnn1Cc1ccco1)N1CCN(c2cccc(C)c2C)CC1 (stereo unspecified)	KCNK9 inh -14, KCNK3 block -11 | KCNK9 inh conf 43% | Kir21 sel inactive | KCNK9 uninduced 38% | KCNK3 confirm 130 | KCNK3 uninduced 0.14
OCCCc1nc2ccccc2n1CCc1ccccc1	none
CCN(CC)C(=O)C1CCCN(c2ccc([N+](=O)[O-])cc2/C=N/NC(=O)c2cccc(Br)c2)C1 (stereo unspecified)	KCNK9 inh -12.5 | KCNK9 inh conf 41.5% | Kir21 sel inactive | KCNK9 uninduced 32.0% | KCNK3 confirm 134.3 | KCNK3 uninduced 0.132
